Screening data from PubChem BioAssay.
In the library only some 3.1% were active in any assay of this set; here they are far more common.
SENP8 block-1: human SENP8 protease inhibitors, primary screen, biochemical, fluorescence, Nedd8 protein substrate, uHTS; Sentrin-specific protease 8 (Homo sapiens), Q96LD8; recombinant SENP8; inhibition, % at 20 µM; actives 0.64% (n = 360,000); AID 602440, 2012; in the data active means inhibition mostly above about 40%, no sharp cut-off; inactive means mostly below about 27%
UBC13 polyUb: UBC13 polyubiquitin chain formation inhibitors, primary screen, biochemical, TR-FRET, uHTS | Ubiquitin-conjugating enzyme E2 N (Homo sapiens), P61088 | inhibition, % at 20 µM | actives 0.47% (n = 330,000); in the data active means inhibition above about 45%, passing the limit was not always enough
SENP6 inh: SENP6 protease inhibitors, primary screen, biochemical, luminescence, uHTS. Recombinant SENP6 catalytic domain, aminoluciferin luminescence. actives 1.8% (n = 330,000). inhibition, % at 10 µM. AID 2599, 2010;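 active means inhibition above about 50% at the single tested dose, limit read from the data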;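 further: plate controls were DMSO wells with enzyme for no effect and DMSO wells lacking enzyme for full effect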
Target sequence (Q9GZR1 628-1112 limits assumed): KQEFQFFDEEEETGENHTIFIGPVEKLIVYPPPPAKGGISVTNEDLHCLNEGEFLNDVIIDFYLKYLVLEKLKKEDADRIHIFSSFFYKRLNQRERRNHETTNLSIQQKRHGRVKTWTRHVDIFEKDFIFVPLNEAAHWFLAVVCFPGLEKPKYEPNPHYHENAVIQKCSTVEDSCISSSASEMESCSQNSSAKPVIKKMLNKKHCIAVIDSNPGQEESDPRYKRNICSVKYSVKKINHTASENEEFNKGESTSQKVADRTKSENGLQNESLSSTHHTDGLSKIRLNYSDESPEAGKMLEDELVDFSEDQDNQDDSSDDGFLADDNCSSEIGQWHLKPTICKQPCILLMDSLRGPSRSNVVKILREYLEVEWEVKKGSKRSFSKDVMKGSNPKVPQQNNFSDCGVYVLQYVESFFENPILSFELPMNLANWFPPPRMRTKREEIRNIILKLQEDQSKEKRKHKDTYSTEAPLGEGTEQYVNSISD
SENP7 inh: SENP7 protease inhibitors, primary screen, biochemical, luminescence, uHTS | actives 1.5% (n = 330,000) | recombinant SENP7, Z-RLRGG-aminoluciferin luminescence, 40 min | Sentrin-specific protease 7 (Homo sapiens), Q9BQF6 | inhibition, % at 5 µM | AID 434973, 2010;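 active means inhibition above about 50% at the single test dose, limit read from the data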;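 further: plate controls were DMSO with enzyme for no effect and no enzyme buffer wells for full effect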
SENP8 block-2: SENP8 protease inhibitors, primary screen, biochemical, luminescence; Sentrin-specific protease 8 (Homo sapiens), Q96LD8; purified SENP8, Z-RLRGG-aminoluciferin cleavage; inhibition, % at 10 µM; actives 1.2% (n = 330,000); AID 2540, 2010; in the data active means inhibition above about 50%
Apaf-1 inh: inhibitors of human Apaf-1 apoptosome, primary screen, biochemical, DEVD-Rh110 fluorescence, uHTS | Apoptotic protease-activating factor 1 (Homo sapiens), O14727 | inhibition, % at 20 µM | reconstituted apoptosome caspase-3 activity | actives 0.71% (n = 330,000); active means inhibition of at least 40% at 20 µM;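 further: plate controls were DMSO wells for no effect and DEVD-CHO caspase inhibitor wells for full effect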
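Material: reconstituted apoptosome with Apaf-1, cytochrome c, caspase-9, procaspase-3, dATP. Technique: Rh110 fluorescence intensity. Buffer or medium: pH 7.5 Hepes buffer with CHAPS, BSA, DTT. Times: 30 min plus 50 min, RT.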
SENP8 conf: SENP8 protease inhibitors, retest, confirmation, biochemical, luminescence, single concentration; shares compounds with SENP7 inh; Recombinant SENP8, Z-RLRGG-aminoluciferin luminescence, 60 min; inhibition, % at 12.5 µM; actives 40% (n = 6,200); AID 488912, 2010;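 active means mean inhibition across replicates above about 50%, limit read from the data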
SENP6 conf: SENP6 protease inhibitors, confirmation, biochemical, luminescence, single concentration. inhibition, % at 12.5 µM. recombinant SENP6, Z-RLRGG-aminoluciferin luminescence. shares compounds with SENP7 inh. actives 58% (n = 6,200)
SENP7 confirm: SENP7 protease inhibitors, retest, confirmation, biochemical, luminescence, single concentration; shares compounds with SENP7 inh; recombinant SENP7, Z-RLRGG-aminoluciferin luminescence, 40 min; inhibition, % at 12.5 µM; actives 69% (n = 6,200); AID 488917, 2010
Casp3 SENP sel: caspase-3 protease inhibitors, confirmation, selectivity assay for SENP inhibitor project, biochemical, single concentration | shares compounds with SENP7 inh | purified caspase-3, Z-DEVD-aminoluciferin luminescence, 60 min | inhibition, % at 12.5 µM | actives 60% (n = 6,200);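 active means mean inhibition above about 50%, limit read from the data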;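 further: plate controls were enzyme with DMSO for no effect and wells without caspase-3 for full effect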
Target sequence (P42574 28-227 limits assumed): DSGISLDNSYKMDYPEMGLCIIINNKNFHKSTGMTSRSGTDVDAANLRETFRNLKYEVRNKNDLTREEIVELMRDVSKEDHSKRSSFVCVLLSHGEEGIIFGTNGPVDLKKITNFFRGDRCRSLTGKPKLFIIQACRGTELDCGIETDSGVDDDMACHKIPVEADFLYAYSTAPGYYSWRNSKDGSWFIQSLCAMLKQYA
Luc interf: counter-screen for SENP inhibitors: luminescence interference. shares compounds with SENP7 inh. Pre-incubated SENP8/Z-RLRGG-aminoluciferin, luciferase luminescence interference. inhibition, % at 12.5 µM. actives 39% (n = 6,200). AID 488919;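 active means mean inhibition above about 50% when retested at one dose, limit read from the data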;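 further: plate controls were DMSO wells with completed reaction for no effect and substrate without enzyme for full effect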
The depositor's hits bear a star; i = inactive; / = not tested or not shown.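 How the source made its calls, unless noted: active means mean inhibition above about 50% in the one-dose retest (limit read from the data); inactive means the rest.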

SMILES	SENP8 block-1	UBC13 polyUb	SENP6 inh	SENP7 inh	SENP8 block-2	Apaf-1 inh	SENP8 conf	SENP6 conf	SENP7 confirm	Casp3 SENP sel	Luc interf
Cc1cccc(-c2noc(C3CCCCC3)n2)c1	14.9	-2.4	62.9*	49.8	20.8	4.3	10.9	25.8	74.8*	22.5	10.3
C/C(=N\NC(=O)c1ccco1)c1ccc(-c2ccccc2)cc1	11.5	-8.5	66.6*	84.6*	55.4*	2.7	8.1	34.2	45.4	37.1	15.5
Cc1c(C#N)c(O)[nH]c(=O)c1N=Nc1ccc(Cl)c(C(=O)O)c1	11.5	-4.0	-8.4	-8.8	4.2	-2.4	/	/	/	/	/
CN1CCN(c2cc(N3CCN(C(=O)c4ccco4)CC3)c3c4c(onc24)-c2ccccc2C3=O)CC1	65.0*	i	55.3*	21.3	38.2	82.4*	4.2	18.2	12.1	15.6	12.0
Cc1cc(C(=O)N/N=C/C=C/c2ccccc2)c(C)o1	8.4	-9.4	7.6	0.5	-15.0	2.3	/	/	/	/	/
Cc1cc2nc(-c3ccccc3)c(Cc3ccccc3)n2c(C)c1Br	-23.7	/	/	/	/	/	/	/	/	/	/
Cc1[nH]n(C(N)=S)c(=O)c1N=Nc1cccc(Cl)c1	20.5	-1.4	91.2*	71.7*	89.2*	-4.5	22.8	40.1	20.2	32.2	10.6
Cc1ccc(NC(=O)c2ccccc2O)cc1	-82.6	-5.9	53.3*	41.1	28.3	15.9	54.8*	50.9*	77.6*	61.1*	65.7*
COc1cccc(NC(=O)c2csc3c2CCCC3)c1	-2.6	10.0	68.3*	62.2*	54.1*	4.5	58.7*	59.3*	87.0*	48.7	25.1
CC(C)(C)c1ccc(C(=O)NCCOc2ccccc2F)cc1	14.5	4.9	73.8*	71.6*	59.4*	19.6	4.8	69.1*	89.5*	52.4*	46.8
O=C(N/N=C\c1ccc2c(c1)OCO2)c1ccco1	-41.3	-13.2	68.8*	71.9*	63.6*	3.8	68.5*	67.1*	91.4*	89.8*	68.4*
CC1=NN(C(N)=S)C(=O)C1N=Nc1ccccc1[N+](=O)[O-] (stereo not drawn)	27.5	/	/	/	/	/	/	/	/	/	/
CS(=O)(=O)c1cccc(C(=O)Nc2cccc(-c3nc4ccccc4[nH]3)c2)c1	-0.5	-3.6	96.2*	96.4*	91.0*	-1.0	96.4*	97.1*	102.2*	47.6	96.2*
O=C(N=Nc1c(O)n(Cc2ccccc2)c2ccccc12)c1ccc(O)cc1	29.0	-8.0	1.6	44.0	-16.2	12.7	/	/	/	/	/
O=C(/C=C/[C@H]1O[C@@H](n2ccc(=O)[nH]c2=O)[C@H](O)[C@@H]1O)NCCc1c[nH]c2ccccc12	15.7	/	/	/	/	/	/	/	/	/	/
CCCCN(C)c1c(C)nc2ccc(C(=O)Nc3ccc(OC)c(OC)c3)cn12	9.4	/	/	/	/	/	/	/	/	/	/
CCc1ccc(C2NC(=S)NC3=C2C(=O)CCC3)cc1 (stereo not drawn)	9.4	11.1	15.0	1.9	-2.0	0.1	/	/	/	/	/
COc1cccc(-c2nc3ccccc3s2)c1O	-395.0	0.8	76.9*	86.4*	53.8*	15.4	39.0	57.9*	96.5*	74.2*	5.3
Cc1cc(N/C=C/C(=O)c2cccs2)ccc1F	-162.4	4.0	84.6*	46.1	82.2*	11.3	88.0*	90.3*	100.9*	87.2*	41.8
COc1cccc(/C=N/Nc2ccc([N+](=O)[O-])cc2)c1O	-69.4	-48.6	70.2*	78.0*	61.5*	13.4	20.5	66.6*	97.8*	50.0*	5.4
Cn1c(-c2ncc(F)cc2F)cc2onc(-c3c(F)cccc3Cl)c2c1=O	-29.5	6.6	-7.1	9.4	7.2	13.8	/	/	/	/	/
O=C(Nc1cccc(Cl)c1)Nc1ccccc1C(=O)NCc1ccco1	-403.5	4.3	72.6*	76.0*	67.9*	7.5	14.1	46.8	95.6*	42.6	46.3
CCCCCCCC(=O)N1CCN(c2cc3c(cc2F)c(=O)c(C(=O)O)cn3CC)CC1	-275.7	40.2	6.4	-3.0	2.0	32.2	/	/	/	/	/
O=C(Nc1cccc(-c2ccc(N3CCCCC3)nn2)c1)C(F)(F)F	-20.8	-0.1	33.9	5.9	34.3	-2.6	/	/	/	/	/
COc1cc(C(=O)C(=O)N2CCN(c3ccccc3)CC2)cc2ccccc12	15.8	/	/	/	/	/	/	/	/	/	/
SMILES	SENP8 block-1	UBC13 polyUb	SENP6 inh	SENP7 inh	SENP8 block-2	Apaf-1 inh	SENP8 conf	SENP6 conf	SENP7 confirm	Casp3 SENP sel	Luc interf
COc1ccc(/C=N/OCC(=O)Nc2nc3ccccc3s2)cc1OC	20.9	5.0	87.1*	74.7*	69.8*	-7.1	11.1	78.2*	94.1*	63.5*	50.8*
CCOC(=O)/C(N=Nc1sc(C(=O)OCC)c(C)c1C(=O)OCC)=C(\C)O	/	6.1	10.8	-2.1	7.7	1.9	/	/	/	/	/
CC(=O)c1sc(NC(=O)c2cnc(Cl)c(Cl)c2)nc1C	-27.5	-6.8	83.6*	66.0*	76.9*	2.3	11.7	54.5*	27.8	91.2*	82.4*
Cc1ccsc1C(=O)OCC(=O)NCCNC(=O)COC(=O)c1sccc1C	1.4	2.8	-0.6	4.8	3.3	5.2	/	/	/	/	/
CC(=O)Oc1ccccc1Cn1c(C)c(C(=O)NCc2cccc([N+](=O)[O-])c2)sc1=O	3.9	/	/	/	/	/	/	/	/	/	/
O=[N+]([O-])c1ccc2nc(-c3ccccc3)[nH]c2c1	15.5	6.8	81.6*	84.7*	78.9*	-4.8	5.7	80.7*	95.1*	82.6*	82.3*
Cc1ccc(C(=O)OCC(=O)NCc2ccc(Cl)cc2)s1	12.0	/	/	/	/	/	/	/	/	/	/
CC1(C(=O)NCc2cccs2)Cc2c(-c3cccc(C(F)(F)F)c3)ccnc2O1 (stereo not drawn)	-1.8	/	/	/	/	/	/	/	/	/	/
N#Cc1c(NC(=O)CSc2ncn[nH]2)sc2c1CCCCC2	15.6	10.3	76.4*	33.1	67.9*	-8.0	26.7	83.2*	88.8*	23.3	48.3
